# Measurements: ChEMBL document CHEMBL1146760, “3,4-Dihydronaphthalen-1(2H)-ones: novel ligands for the benzodiazepine site of alpha5-containing GABAA receptors” (Bioorg Med Chem Lett, 2004)
# Legend:
# [1] = target: T1, GABA-A receptor; alpha-5/beta-3/gamma-2 (Homo sapiens) (UniProt P18507+P28472+P31644); assay: Percentage modulation of submaximal (EC20) response to GABA-A receptor alpha-5-beta-3-gamma-2 subunits expressed in mouse fibroblast L(tk-) cells; assay type: functional, cell-based
# In short: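 Whole-cell patch clamp of mouse fibroblast L(tk⁻) cells stably expressing human α5β3γ2. Percentage maximum modulation of current relative to a submaximal (EC20) GABA response, taken from fitted concentration–response curves. Mean ± SEM of at least three individual curves.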
# [2] = target: T2, GABA-A receptor; alpha-3/beta-3/gamma-2 (Homo sapiens, UniProt P18507+P28472+P34903); assay: Inhibition of [3H]-Ro- 15-1788 binding to recombinant human gamma-aminobutyric-acid A receptor alpha-3-beta-3-gamma-2; assay type: protein-complex assay
# T2 sequence (P18507 whole entry): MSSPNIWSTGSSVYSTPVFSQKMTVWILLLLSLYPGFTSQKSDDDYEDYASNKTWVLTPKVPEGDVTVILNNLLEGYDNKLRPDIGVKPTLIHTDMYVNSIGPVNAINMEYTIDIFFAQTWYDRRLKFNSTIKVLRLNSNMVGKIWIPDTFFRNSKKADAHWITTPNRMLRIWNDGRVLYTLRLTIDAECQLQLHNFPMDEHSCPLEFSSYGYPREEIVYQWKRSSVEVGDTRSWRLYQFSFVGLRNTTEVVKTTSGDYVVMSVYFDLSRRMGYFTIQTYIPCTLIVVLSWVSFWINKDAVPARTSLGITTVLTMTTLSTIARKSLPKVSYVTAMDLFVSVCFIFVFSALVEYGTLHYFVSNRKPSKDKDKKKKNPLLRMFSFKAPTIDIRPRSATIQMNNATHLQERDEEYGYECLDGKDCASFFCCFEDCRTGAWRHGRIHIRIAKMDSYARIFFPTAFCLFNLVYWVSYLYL
# T2 sequence (P28472 whole entry): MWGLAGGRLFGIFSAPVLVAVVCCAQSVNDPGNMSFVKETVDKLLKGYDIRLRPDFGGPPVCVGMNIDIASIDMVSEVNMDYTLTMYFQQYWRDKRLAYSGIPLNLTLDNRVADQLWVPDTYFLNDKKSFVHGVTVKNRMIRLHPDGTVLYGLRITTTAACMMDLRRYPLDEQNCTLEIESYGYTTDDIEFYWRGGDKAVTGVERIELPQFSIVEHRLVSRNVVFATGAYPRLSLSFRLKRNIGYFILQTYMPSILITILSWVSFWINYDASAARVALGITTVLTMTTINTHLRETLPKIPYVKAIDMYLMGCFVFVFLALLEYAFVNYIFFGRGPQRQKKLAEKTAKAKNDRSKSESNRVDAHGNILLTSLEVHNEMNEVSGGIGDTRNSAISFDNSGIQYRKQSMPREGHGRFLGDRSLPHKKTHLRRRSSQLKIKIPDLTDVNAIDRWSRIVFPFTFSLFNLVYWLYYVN
# T2 sequence (P34903 whole entry): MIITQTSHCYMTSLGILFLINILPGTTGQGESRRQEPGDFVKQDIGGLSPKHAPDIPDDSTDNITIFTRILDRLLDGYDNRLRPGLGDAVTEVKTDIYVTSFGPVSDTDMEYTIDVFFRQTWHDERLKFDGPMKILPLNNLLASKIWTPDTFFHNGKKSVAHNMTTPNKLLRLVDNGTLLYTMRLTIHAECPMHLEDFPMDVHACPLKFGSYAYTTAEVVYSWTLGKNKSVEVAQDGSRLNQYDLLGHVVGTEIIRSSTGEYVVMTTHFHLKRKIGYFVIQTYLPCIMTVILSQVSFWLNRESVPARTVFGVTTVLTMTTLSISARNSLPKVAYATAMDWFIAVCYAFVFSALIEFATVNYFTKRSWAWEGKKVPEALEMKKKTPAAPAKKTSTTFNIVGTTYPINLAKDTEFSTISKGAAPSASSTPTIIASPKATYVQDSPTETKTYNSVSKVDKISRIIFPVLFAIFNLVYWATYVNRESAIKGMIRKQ
# In short: (§1)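 Displacement of [3H]Ro 15-1788 from recombinant human GABAA receptor subtypes; Ki reported as mean ± SEM of at least three independent determinations, or mean of two determinations with both individual values shown.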
# [3] = target: T3, Gamma-aminobutyric acid receptor subunit alpha-5 (Homo sapiens) (UniProt P31644); assay: Selectivity for GABA-A receptor alpha-5 subunit over alpha1,2,3 (range 3-12)
# T3 sequence (whole entry): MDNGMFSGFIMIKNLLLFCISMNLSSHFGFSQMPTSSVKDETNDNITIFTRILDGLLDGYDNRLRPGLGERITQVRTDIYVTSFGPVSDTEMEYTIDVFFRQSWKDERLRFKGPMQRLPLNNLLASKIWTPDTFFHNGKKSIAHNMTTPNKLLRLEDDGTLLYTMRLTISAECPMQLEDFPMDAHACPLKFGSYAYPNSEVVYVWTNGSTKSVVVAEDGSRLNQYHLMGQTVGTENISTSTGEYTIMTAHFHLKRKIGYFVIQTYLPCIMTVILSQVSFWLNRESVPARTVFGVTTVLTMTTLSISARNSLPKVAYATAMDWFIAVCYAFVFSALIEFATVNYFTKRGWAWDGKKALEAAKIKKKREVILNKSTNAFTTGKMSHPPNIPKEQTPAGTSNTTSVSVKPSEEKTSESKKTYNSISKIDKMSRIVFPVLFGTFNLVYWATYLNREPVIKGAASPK
# [4] = target: T4, GABA-A receptor; alpha-1/beta-3/gamma-2 (Homo sapiens, UniProt P14867+P18507+P28472); assay: Inhibition of [3H]-Ro- 15-1788 binding to recombinant human gamma-aminobutyric-acid A receptor alpha-1-beta-3-gamma-2; assay type: protein-complex assay; in short: as §1
# T4 sequence (P14867 whole entry): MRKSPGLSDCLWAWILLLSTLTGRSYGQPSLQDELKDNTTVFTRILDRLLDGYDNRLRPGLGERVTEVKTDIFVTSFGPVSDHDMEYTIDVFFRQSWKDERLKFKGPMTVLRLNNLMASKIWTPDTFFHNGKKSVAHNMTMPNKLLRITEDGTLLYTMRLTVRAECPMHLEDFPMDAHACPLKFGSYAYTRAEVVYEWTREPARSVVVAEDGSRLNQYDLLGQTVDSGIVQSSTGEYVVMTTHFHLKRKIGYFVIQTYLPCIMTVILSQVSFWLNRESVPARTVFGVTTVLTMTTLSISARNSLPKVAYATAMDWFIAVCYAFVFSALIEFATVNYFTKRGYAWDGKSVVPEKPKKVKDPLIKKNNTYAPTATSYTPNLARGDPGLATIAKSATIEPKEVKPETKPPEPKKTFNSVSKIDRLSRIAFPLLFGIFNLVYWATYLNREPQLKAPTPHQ
# T4 sequence (P18507 whole entry): T2 sequence (P18507 whole entry)
# T4 sequence (P28472 whole entry): T2 sequence (P28472 whole entry)
# [5] = target: T5, GABA-A receptor; alpha-5/beta-3/gamma-2 (Homo sapiens, UniProt P18507+P28472+P31644); assay: Inhibition of [3H]-Ro- 15-1788 binding to human GABA-A receptor alpha-5-beta-3-gamma-2 subunits; assay type: protein-complex assay; in short: as §1
# T5 sequence (P18507 whole entry): T2 sequence (P18507 whole entry)
# T5 sequence (P28472 whole entry): T2 sequence (P28472 whole entry)
# T5 sequence (P31644 whole entry): T3 sequence (whole entry)
# [6] = target: T6, GABA-A receptor; alpha-2/beta-3/gamma-2 (Homo sapiens, UniProt P18507+P28472+P47869); assay: Inhibition of [3H]-Ro- 15-1788 binding to recombinant human gamma-aminobutyric-acid A receptor alpha-2-beta-3-gamma-2; assay type: protein-complex assay; in short: as §1
# T6 sequence (P18507 whole entry): T2 sequence (P18507 whole entry)
# T6 sequence (P28472 whole entry): T2 sequence (P28472 whole entry)
# T6 sequence (P47869 whole entry): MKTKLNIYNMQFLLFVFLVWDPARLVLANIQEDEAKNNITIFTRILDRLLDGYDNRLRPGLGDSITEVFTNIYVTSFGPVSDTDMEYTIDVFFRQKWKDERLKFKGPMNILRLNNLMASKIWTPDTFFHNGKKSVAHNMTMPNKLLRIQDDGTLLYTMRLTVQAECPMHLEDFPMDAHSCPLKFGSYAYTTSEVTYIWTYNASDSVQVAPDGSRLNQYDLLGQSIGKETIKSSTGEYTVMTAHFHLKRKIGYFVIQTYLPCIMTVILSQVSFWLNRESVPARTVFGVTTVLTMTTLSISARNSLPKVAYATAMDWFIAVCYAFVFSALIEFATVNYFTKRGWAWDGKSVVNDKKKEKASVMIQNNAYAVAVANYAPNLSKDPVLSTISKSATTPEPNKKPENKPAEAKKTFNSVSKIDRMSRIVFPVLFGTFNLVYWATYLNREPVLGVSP
# [7] = target: T1, GABA-A receptor; alpha-5/beta-3/gamma-2 (Homo sapiens); assay: Percentage modulation of submaximal (EC20) response to GABA-A receptor alpha-5-beta-3-gamma-2 subunits expressed in Xenopus laevis oocytes; assay type: functional, cell-based; settings: Oocyte
# [8] = target: T3, Gamma-aminobutyric acid receptor subunit alpha-5 (Homo sapiens); assay: Selectivity for GABA-A receptor alpha-5 subunit over alpha1,2,3 (range 6-8)
# [9] = target: T3, Gamma-aminobutyric acid receptor subunit alpha-5 (Homo sapiens); assay: Selectivity for GABA-A receptor alpha-5 subunit over alpha1,2,3 (range 14-35)
# [10] = target: T3, Gamma-aminobutyric acid receptor subunit alpha-5 (Homo sapiens); assay: Selectivity for GABA-A receptor alpha-5 subunit over alpha1,2,3 (range 5-15)
# [11] = target: T3, Gamma-aminobutyric acid receptor subunit alpha-5 (Homo sapiens); assay: Selectivity for GABA-A receptor alpha-5 subunit over alpha1,2,3 (range 5-11)
# [12] = target: T3, Gamma-aminobutyric acid receptor subunit alpha-5 (Homo sapiens); assay: Selectivity for GABA-A receptor alpha5 subunit over alpha1,2,3 (range 5-9)
# [13] = target: T3, Gamma-aminobutyric acid receptor subunit alpha-5 (Homo sapiens); assay: Selectivity for GABA-A receptor alpha-5 subunit over alpha1,2,3 (range 7-13)
# [14] = target: T3, Gamma-aminobutyric acid receptor subunit alpha-5 (Homo sapiens); assay: Selectivity for GABA-A receptor alpha-5 subunit over alpha1,2,3 (range 16-38)
# [15] = target: T3, Gamma-aminobutyric acid receptor subunit alpha-5 (Homo sapiens); assay: Selectivity for GABA-A receptor alpha-5 subunit over alpha1,2,3
# [16] = target: T3, Gamma-aminobutyric acid receptor subunit alpha-5 (Homo sapiens); assay: Selectivity for GABA-A receptor alpha-5 subunit over alpha1,2,3 (range 6-14)
# [17] = target: T3, Gamma-aminobutyric acid receptor subunit alpha-5 (Homo sapiens); assay: Selectivity for GABA-A receptor alpha-5 subunit over alpha1,2,3 (range 10-13)
Structure (SMILES),Efficacy [1] [%],Ki [2] [nM],Ki [4] [nM],Ki [5] [nM],Ki [6] [nM],Efficacy [7] [%],also measured
CSc1ccc(-c2ccccn2)c2c1C(=O)CC(C)(C)C2,-32,59,229,19,60,–,Selectivity [3]: 12
CSc1ccc(-c2ccccn2)c2c1C(=O)CC(C)C2 (stereo not given),–,42,63,7.5,63,-5,Selectivity [8]: 8
CC1CC(=O)c2c(SCc3cn[nH]n3)ccc(-c3nccs3)c2C1 (stereo not given),6,36,92,2.6,57,–,Selectivity [9]: 35
CCSc1ccc(-c2nccs2)c2c1C(=O)CC(C)C2 (stereo not given),–,12,5.4,1,15,-8,Selectivity [10]: 15
CC1CC(=O)c2c(Sc3cccs3)ccc(-c3ccccn3)c2C1 (stereo not given),–,4.5,2.3,0.5,5.4,50,Selectivity [11]: 11
CCSc1ccc(-c2cnccn2)c2c1C(=O)CC(C)C2 (stereo not given),–,13,11,2.1,19,2,Selectivity [12]: 9
CCSc1ccc(-c2ccccn2)c2c1C(=O)CC(C)C2 (stereo not given),–,15,25,1.9,13,2,Selectivity [13]: 13
CC1CC(=O)c2c(SCc3ncn(C)n3)ccc(-c3nccs3)c2C1 (stereo not given),29,16,38,1,20,–,Selectivity [14]: 38
CCc1c(C(=O)OC)ncc2[nH]c3cc(OC)c(OC)cc3c12,-57,–,–,–,–,-34,–
CCSc1ccc(-c2cccc[n+]2[O-])c2c1C(=O)CC(C)C2 (stereo not given),80,286,> 300,25,271,–,Selectivity [15]: > 11
CCSc1ccc(-c2ccccn2)c2c1C(=O)CCC2,–,> 300,> 300,103,> 300,–,Selectivity [15]: > 3
CCSc1ccc(-c2ncco2)c2c1C(=O)CC(C)C2 (stereo not given),–,16,37,2.6,38,5,Selectivity [16]: 14
COc1nc(CSc2ccc(-c3nccs3)c3c2C(=O)CC(C)C3)ns1 (stereo not given),57,35,40,3.2,34,–,Selectivity [17]: 13
CNC1=Nc2ccc(Cl)cc2C(c2ccccc2)=[N+]([O-])C1,99,–,–,–,–,134,–
